A word on the IC50: it is the concentration at which inhibition is half-maximal. The term EC50 denotes the concentration at which the effect is half-maximal. A word on the clearance: it is a measure of how efficiently the substance is removed, as volume per time. Read a low clearance as inefficient removal. The half-life is how long it takes for the measured level to halve.

Active and inactive are the calls of the source. No cut-off for these calls is given here.

Series [1] in a line: Fraction unbound in rat plasma. The format is ADME, cell-free.
In the next series the target is Histone deacetylase 1 (Homo sapiens, UniProt Q13547). Kind of series: Inhibition of recombinant human C-terminal FLAG-tagged HDAC1 expressed in human HEK293F cells using Fluor-de-lys substrate as substrate incubated for 3 hrs followed by substrate addition and measured after 60 mins by fluorescence based assay.
Chain of Histone deacetylase 1 (Q13547 whole entry): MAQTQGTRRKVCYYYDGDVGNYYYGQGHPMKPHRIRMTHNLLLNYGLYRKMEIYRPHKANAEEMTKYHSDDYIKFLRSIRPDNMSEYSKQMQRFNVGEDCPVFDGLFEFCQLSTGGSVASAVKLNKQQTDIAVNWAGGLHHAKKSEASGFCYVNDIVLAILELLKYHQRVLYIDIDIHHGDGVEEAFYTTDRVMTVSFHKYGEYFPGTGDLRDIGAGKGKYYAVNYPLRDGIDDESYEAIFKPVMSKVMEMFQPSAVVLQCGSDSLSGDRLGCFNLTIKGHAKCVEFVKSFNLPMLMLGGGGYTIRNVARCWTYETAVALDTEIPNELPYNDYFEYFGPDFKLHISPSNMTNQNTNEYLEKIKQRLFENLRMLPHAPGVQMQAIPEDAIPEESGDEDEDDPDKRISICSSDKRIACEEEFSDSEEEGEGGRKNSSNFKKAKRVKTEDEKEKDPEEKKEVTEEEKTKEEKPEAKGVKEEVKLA
The next series deals with Histone deacetylase 2 (Homo sapiens, UniProt Q92769). The series is described as follows: Inhibition of recombinant human C-terminal FLAG-tagged HDAC2 expressed in human HEK293F cells using Fluor-de-lys substrate as substrate incubated for 3 hrs followed by substrate addition and measured after 60 mins by fluorescence based assay.
Chain of Histone deacetylase 2 (Q92769 whole entry, the tested form may be a part): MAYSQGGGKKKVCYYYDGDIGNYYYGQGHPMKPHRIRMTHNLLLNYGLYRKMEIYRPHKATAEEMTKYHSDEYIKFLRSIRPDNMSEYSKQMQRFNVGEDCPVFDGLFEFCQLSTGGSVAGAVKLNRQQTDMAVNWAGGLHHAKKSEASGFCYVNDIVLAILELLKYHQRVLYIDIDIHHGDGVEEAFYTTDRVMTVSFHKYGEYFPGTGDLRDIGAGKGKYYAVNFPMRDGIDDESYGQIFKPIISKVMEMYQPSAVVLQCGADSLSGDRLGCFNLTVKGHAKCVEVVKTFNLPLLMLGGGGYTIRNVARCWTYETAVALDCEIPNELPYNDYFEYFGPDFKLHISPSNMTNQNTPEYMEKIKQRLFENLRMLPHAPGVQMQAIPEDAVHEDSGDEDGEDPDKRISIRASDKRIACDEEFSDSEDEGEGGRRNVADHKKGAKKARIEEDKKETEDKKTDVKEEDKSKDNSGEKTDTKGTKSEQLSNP
Series [2] deals with T1, Histone deacetylase 3 (Homo sapiens, UniProt O15379). The series is described as follows: Inhibition of recombinant human FLAG-tagged HDAC3 expressed in human HEK293F cells co-expressing His6-tagged SMRT (1 to 899 residues) using Fluor-de-lys substrate as substrate incubated for 3 hrs followed by substrate addition and measured after 60 mins by fluorescence based assay.
T1 sequence (O15379 whole entry, the tested form may be a part): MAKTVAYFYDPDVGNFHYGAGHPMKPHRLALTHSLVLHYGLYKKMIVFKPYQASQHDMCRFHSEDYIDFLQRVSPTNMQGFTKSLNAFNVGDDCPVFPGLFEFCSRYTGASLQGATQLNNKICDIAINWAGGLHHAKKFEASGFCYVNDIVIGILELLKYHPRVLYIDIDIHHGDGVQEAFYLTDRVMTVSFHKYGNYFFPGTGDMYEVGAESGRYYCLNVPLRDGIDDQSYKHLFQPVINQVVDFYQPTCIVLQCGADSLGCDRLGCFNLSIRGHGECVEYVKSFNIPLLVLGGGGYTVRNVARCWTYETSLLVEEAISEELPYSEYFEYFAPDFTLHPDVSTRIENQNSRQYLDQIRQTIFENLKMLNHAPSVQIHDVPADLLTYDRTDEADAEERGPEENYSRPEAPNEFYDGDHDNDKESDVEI

The target of series [3] is T2, Class 1 histone deacetylase (Homo sapiens, UniProt Q13547+O15379+Q92769+Q9BY41). The format is tissue-based. Particulars: 2c4.
T2 sequence (O15379 whole entry, looked up): as the sequence (O15379 whole entry, the tested form may be a part) above
T2 sequence (Q13547 whole entry, looked up): as the sequence (Q13547 whole entry) above
T2 sequence (Q92769 whole entry, looked up): as the sequence (Q92769 whole entry, the tested form may be a part) above
T2 sequence (Q9BY41 whole entry, looked up): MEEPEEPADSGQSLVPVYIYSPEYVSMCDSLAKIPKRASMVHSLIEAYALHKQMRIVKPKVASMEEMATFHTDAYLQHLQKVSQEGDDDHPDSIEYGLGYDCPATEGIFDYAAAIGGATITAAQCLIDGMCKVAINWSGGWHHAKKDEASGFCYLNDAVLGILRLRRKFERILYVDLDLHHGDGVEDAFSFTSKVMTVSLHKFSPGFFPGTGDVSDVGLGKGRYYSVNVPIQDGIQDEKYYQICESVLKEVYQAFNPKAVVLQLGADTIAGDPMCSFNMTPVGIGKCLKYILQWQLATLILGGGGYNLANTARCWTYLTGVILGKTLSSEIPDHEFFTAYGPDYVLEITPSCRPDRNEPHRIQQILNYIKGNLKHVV
For series [4], the target named is T3, Nuclear receptor subfamily 1 group I member 2 (Homo sapiens, UniProt O75469).
T3 sequence (O75469 whole entry): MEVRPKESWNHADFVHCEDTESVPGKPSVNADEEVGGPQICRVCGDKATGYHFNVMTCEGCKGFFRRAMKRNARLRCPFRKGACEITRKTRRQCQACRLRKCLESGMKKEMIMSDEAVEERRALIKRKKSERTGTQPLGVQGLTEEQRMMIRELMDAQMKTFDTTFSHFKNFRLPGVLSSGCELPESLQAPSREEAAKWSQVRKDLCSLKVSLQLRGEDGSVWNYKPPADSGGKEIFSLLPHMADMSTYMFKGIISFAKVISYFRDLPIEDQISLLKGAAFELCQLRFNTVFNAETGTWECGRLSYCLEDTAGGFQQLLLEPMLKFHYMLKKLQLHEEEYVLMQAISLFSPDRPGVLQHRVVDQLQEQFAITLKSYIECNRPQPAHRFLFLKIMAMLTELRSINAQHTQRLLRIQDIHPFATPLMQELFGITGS
The series is described as follows: Activation of PXR (unknown origin) expressed in human DPX2 cells co-expressing luciferase gene under control of CYP3A4 promoter assessed as induction of CYP3A4 transcriptional activity incubated for overnight by luminescence based analysis. The format is ADME, cell-based.

The target of the next series is Cytochrome P450 2C9 (Homo sapiens, UniProt P11712). The series is described as follows: Inhibition of CYP2C9 in human liver microsomes assessed as reduction in 4'-hydroxy diclofenac level using diclofenac as substrate incubated for 10 mins by LC-MS/MS analysis. The format is ADME. (In general: Liver microsomes are vesicles of endoplasmic reticulum, rich in cytochrome P450 enzymes.)
Chain of Cytochrome P450 2C9 (P11712 whole entry): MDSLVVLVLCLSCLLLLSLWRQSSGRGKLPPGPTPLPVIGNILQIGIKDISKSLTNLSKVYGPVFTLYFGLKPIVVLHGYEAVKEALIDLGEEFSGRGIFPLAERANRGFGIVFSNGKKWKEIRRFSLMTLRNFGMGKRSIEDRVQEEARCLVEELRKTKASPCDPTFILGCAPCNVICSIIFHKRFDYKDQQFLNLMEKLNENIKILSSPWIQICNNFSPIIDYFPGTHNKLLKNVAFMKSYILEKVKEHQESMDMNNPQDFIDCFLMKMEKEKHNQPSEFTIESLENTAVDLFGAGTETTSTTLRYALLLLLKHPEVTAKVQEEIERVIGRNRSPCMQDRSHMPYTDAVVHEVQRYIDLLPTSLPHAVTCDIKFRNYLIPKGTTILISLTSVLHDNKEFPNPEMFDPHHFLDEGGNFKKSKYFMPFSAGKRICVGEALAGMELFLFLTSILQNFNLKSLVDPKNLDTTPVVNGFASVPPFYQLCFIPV

Series [5] is described as follows: Genotoxicity in Salmonella typhimurium TA1535 in presence of liver S9 fraction by Ames test. The format is toxicity, subcellular. The settings on record: salmonella enterica subsp. enterica serovar typhimurium. In short, it runs like this: (§1)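 Exploratory, non-GLP Ames mutagenicity test run on a 3-strain panel.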
The target in series [6] is T2, Class 1 histone deacetylase. The series is described as follows: Inhibition of class 1 HDAC in human Jurkat 2C4 model of HIV latency assessed as reactivation of HIV latency incubated for 18 to 24 hrs in presence of 5% heat inactivated NHS by Steady-Glo luciferase assay. The format is tissue-based.
Series [7] shares this target. Kind of series: Inhibition of class 1 HDAC in quiescent human primary T-cell model of VSV-G pseudotyped HIV-1 latency assessed as reactivation of HIV latency incubated for 24 hrs in presence of 10% FBS by NanoGlo luciferase assay. The format is tissue-based.
Series [8] can be described thus: Genotoxicity in Salmonella typhimurium TA98 in presence of liver S9 fraction by Ames test. The format is toxicity, subcellular. Particulars: salmonella enterica subsp. enterica serovar typhimurium. The method in brief:
as §1
In general terms: The Ames test detects mutagens through reverse mutation in bacteria.

Series [9] in a line: Genotoxicity in Salmonella typhimurium TA100 in presence of liver S9 fraction by Ames test. The format is toxicity, subcellular. Particulars: salmonella enterica subsp. enterica serovar typhimurium. The method in brief: as §1
Series [10] is described as follows: Plasma clearance in Wistar Han rat. The format is ADME.
Series [11] in a line: Half life in Wistar Han rat. The format is ADME. The settings on record: in vivo.
Series [12] is described as follows: Oral bioavailability in Wistar Han rat. The format is ADME, organism-based. Particulars: in vivo.
Series [13] concerns the target 5-hydroxytryptamine receptor 2B (Homo sapiens, UniProt P41595). The series is described as follows: Inhibition of human 5HT2B receptor. In short, it runs like this: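 Off-target selectivity screen of 115 receptor, enzyme and transporter binding and biochemical assays. Compound tested in duplicate at 10 μM.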
In series [14] the target is T1, Histone deacetylase 3. Kind of series: Inhibition of recombinant human FLAG-tagged HDAC3 expressed in human HEK293F cells co-expressing His6-tagged SMRT (1 to 899 residues) assessed as fast-on/fast-off kinetics inhibition using Fluor-de-lys substrate as substrate by fluorescence based analysis.
In series [15] the target is T1, Histone deacetylase 3. Kind of series: Inhibition of recombinant human FLAG-tagged HDAC3 expressed in human HEK293F cells co-expressing His6-tagged SMRT (1 to 899 residues) assessed as rapid dissociation inhibition using Fluor-de-lys substrate as substrate measured after compound dilution by jump dilution based analysis.
Series [16] concerns the target T2, Class 1 histone deacetylase. Kind of series: Ratio of IC50 for inhibition of class 1 HDAC in human Jurkat 2C4 model of HIV latency in presence of 5% heat inactivated NHS to IC50 for inhibition of class 1 HDAC in human Jurkat 2C4 model of HIV latency in presence of 0.1% heat inactivated NHS by Steady-Glo luciferase assay. The method in brief: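 Latent HIV luciferase-reporter Jurkat cells were treated with compound and latency reversal was read as increased luminescence. […] Values are means of at least two measurements.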

Chain of 5-hydroxytryptamine receptor 2B (P41595 whole entry, the tested form may be a part): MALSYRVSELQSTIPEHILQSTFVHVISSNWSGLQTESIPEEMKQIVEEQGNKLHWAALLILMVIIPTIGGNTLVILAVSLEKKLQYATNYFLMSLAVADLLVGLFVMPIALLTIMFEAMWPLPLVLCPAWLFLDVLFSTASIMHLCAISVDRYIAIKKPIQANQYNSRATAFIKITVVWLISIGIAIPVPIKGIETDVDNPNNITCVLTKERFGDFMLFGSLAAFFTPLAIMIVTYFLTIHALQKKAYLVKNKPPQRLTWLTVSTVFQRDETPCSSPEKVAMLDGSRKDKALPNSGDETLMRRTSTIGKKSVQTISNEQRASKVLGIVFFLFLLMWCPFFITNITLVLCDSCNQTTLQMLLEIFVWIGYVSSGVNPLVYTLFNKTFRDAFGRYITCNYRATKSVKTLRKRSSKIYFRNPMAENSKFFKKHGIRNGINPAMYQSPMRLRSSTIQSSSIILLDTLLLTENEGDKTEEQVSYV

In [1], `CCC(=O)CCCCC[C@H](NC(=O)C1CN(C)C1)c1ncc(-c2cc3ccccc3nc2OC)[nH]1` gave a Fu of 0.0574.
On to `CCCCCCCC[C@H](NC(=O)C1CN(C)C1)c1ncc(-c2cc3ccccc3nc2OC)[nH]1`, for which the IC50 is 18 µM at Histone deacetylase 1, over 50 µM on Histone deacetylase 2, 5.2 µM on Histone deacetylase 3 [2] and over 40 µM in series [3].
Turning to `CCCC[C@H](NC(=O)Cc1c[nH]c2ccccc12)c1ncc(-c2cc3ccccc3nc2OC)[nH]1`, the IC50 at Histone deacetylase 1 is 0.77 µM; at Histone deacetylase 2, 2.7 µM; on Histone deacetylase 3 [2], 0.34 µM; in series [3], 40 µM; at Cytochrome P450 2C9, 3.4 µM. The concentration giving a half-maximal response (EC50) in series [4] stood at 4.4 µM.
For `CCCC[C@H](NC(=O)Cc1c[nH]c2ccc(OC)cc12)c1ncc(-c2cc3ccccc3nc2OC)[nH]1`, the IC50 at Histone deacetylase 1 was determined as 0.25 µM; on Histone deacetylase 2 it was 0.5 µM; on Histone deacetylase 3 [2], 0.36 µM; in [3], 0.86 µM; on Cytochrome P450 2C9, 1.6 µM. The concentration for a half-maximal effect (EC50) in series [4] came to 2.5 µM.
In the case of `CCCC[C@H](NC(=O)[C@H](C)c1c(C)[nH]c2ccc(O)cc12)c1ncc(-c2cc3ccccc3nc2OC)[nH]1`, the IC50 on Histone deacetylase 1 stood at 0.037 µM; at Histone deacetylase 2, 0.087 µM; on Histone deacetylase 3 [2], 0.0552 µM; in [3] it was 0.24 µM; on Cytochrome P450 2C9, 2.5 µM; in series [6] it was 3.2 µM. In addition, the concentration for half-maximal inhibition (IC50) in series [7] was 2.1 µM; in series [13], under 1 µM. Also, the Activity entry in [5], in series [8] and in [9] was “Non-Toxic” throughout. Also, the EC50 in series [4] worked out at 1.9 µM. Further, the Fu in series [1] worked out at 0.0006. The same compound yielded a clearance in [10] of 25 mL/min/kg. Moreover, the half-life in series [11] was 1.2 h. The F in series [12] was 26%. For the same compound, the inhibition result on Histone deacetylase 3 [14] and on Histone deacetylase 3 [15] was “Active” in each case. Besides, the Ratio IC50 in [16] was determined as 10.
As for `COc1nc2ccccc2cc1-c1cnc(CNC(=O)C2CN(C)C2)[nH]1`, the IC50 on Histone deacetylase 2 was over 50 µM; at Histone deacetylase 3 [2], 15 µM.
Turning to `CCCC[C@H](NC(=O)[C@H](C)c1c(C)[nH]c2ccc(OC)cc12)c1ncc(-c2cc3ccccc3nc2OC)[nH]1`, the half-maximal inhibitory concentration (IC50) came to 0.047 µM on Histone deacetylase 1; 0.12 µM on Histone deacetylase 2; 0.21 µM at Histone deacetylase 3 [2]; 0.3 µM in [3]; 2.9 µM at Cytochrome P450 2C9. Further, the concentration for a half-maximal effect (EC50) in series [4] is 2.9 µM.
Regarding `CCCC[C@H](NC(=O)[C@H](CN)c1c(C)[nH]c2ccc(OC)cc12)c1ncc(-c2cc3ccccc3nc2OC)[nH]1`, the Fu in series [1] was under 0.0001.
For `O=C(CCCCCCC(=O)Nc1ccccc1)NO` [VORINOSTAT], the Fu in series [1] was determined as 0.75.
On to `CCCC[C@H](NC(=O)[C@H](CN)c1c(C)[nH]c2ccc(O)cc12)c1ncc(-c2cc3ccccc3nc2OC)[nH]1`, for which the concentration for half-maximal inhibition (IC50) at Histone deacetylase 1 is 0.002 µM; on Histone deacetylase 2 it was 0.005 µM; on Histone deacetylase 3 [2], 0.0047 µM; in series [3], 1.3 µM; at Cytochrome P450 2C9 it was over 50 µM; in [6], 7.4 µM. Besides, the half-maximal inhibitory concentration (IC50) in [7] worked out at 4.5 µM. Further, in [4], the half-maximal effective concentration (EC50) is over 30 µM. The same compound returned a Fu in series [1] of under 0.0001.
With `COc1nc2ccccc2cc1-c1cnc([C@H](C)NC(=O)C2CN(C)C2)[nH]1`, the IC50 at Histone deacetylase 1 is over 50 µM; on Histone deacetylase 2, over 50 µM; at Histone deacetylase 3 [2], over 50 µM; in series [3], over 40 µM.
Turning to `O=C(/C=C/c1cccc(S(=O)(=O)Nc2ccccc2)c1)NO` [BELINOSTAT], in [1], the Fu is on record as 0.138.
Turning to `CCC[C@H](NC(=O)C1CN(C)C1)c1ncc(-c2cc3ccccc3nc2OC)[nH]1`, the IC50 amounted to 0.39 µM on Histone deacetylase 1, 3.4 µM on Histone deacetylase 2, 0.3 µM at Histone deacetylase 3 [2] and 11 µM in [3].
Turning to `CC[C@H](NC(=O)C1CN(C)C1)c1ncc(-c2cc3ccccc3nc2OC)[nH]1`, the 50% inhibitory concentration (IC50) is 23 µM on Histone deacetylase 1, over 50 µM at Histone deacetylase 2, 28 µM at Histone deacetylase 3 [2] and over 40 µM in series [3].
Regarding `CCCC[C@H](NC(=O)C1CN(C)C1)c1ncc(-c2cc3ccccc3nc2OC)[nH]1`, the IC50 amounted to 0.28 µM on Histone deacetylase 1; 0.75 µM at Histone deacetylase 2; 0.16 µM at Histone deacetylase 3 [2]; 17 µM in series [3]; 50 µM at Cytochrome P450 2C9. For the same compound, the Activity entry in [5], in series [8] and in series [9] was “Non-Toxic” throughout. The concentration giving a half-maximal response (EC50) in series [4] was over 30 µM. Further, the inhibition entry on Histone deacetylase 3 [14] and on Histone deacetylase 3 [15] was “Active” throughout.
As to `CCCCC[C@H](NC(=O)C1CN(C)C1)c1ncc(-c2cc3ccccc3nc2OC)[nH]1`, the IC50 was 4.7 µM on Histone deacetylase 1, over 17 µM on Histone deacetylase 2, 3.5 µM at Histone deacetylase 3 [2] and over 40 µM in series [3].

(Values after ChEMBL document CHEMBL4814059, “Redefining the Histone Deacetylase Inhibitor Pharmacophore: High Potency with No Zinc Cofactor Interaction” (ACS Med Chem Lett, 2021).)
